# Screens: PubChem, several laboratories
# This is one part of a sample in which hits are shown more often than they occur.
# Avidin bead fluor – green autofluorescence of compounds with avidin beads – biophysical, 488/530 nm, flow cytometry, artefact control, profiling panel; actives 0.38% (n = 220,000); AID 1775, 2009; fluorescence (KMESF) at 10 µM; compound fluorescence 488/530 nm; stronger effect = higher value; in the data active means fluorescence above about 47
# ABCG2 block – ABCG2 efflux pump inhibitors, primary screen, multiplex with ABCB1, IgMXP3 cells, flow cytometry | JC-1 efflux | Broad substrate specificity ATP-binding cassette transporter ABCG2 (Homo sapiens), Q9UNQ0 | inhibition, % at 6.6 µM | actives 0.1% (n = 190,000);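 active means inhibition above 80%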
#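 Measure – % inhibition of efflux relative to nicardipine and DMSO · Test system – ABCG2 IgMXP3 and barcoded ABCB1 CCRF-Adr cell mix · Control set – nicardipine as high control, DMSO as low control · Compound – one concentration, 6.6 µM final · Signal – flow cytometry of retained JC-1 fluorescence · Timing – 10 min exposure at 25 °C with rotation, no wash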
# Lmaj promast – Leishmania major promastigote growth inhibition, primary screen. actives 9% (n = 200,000). Leishmania major promastigotes, resazurin fluorescence viability. inhibition, % at 10 µM;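 further: promastigotes grown with compound for 44 hours at 28 °C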
# ABCB1 inh – ABCB1 efflux pump inhibitors, primary screen, cell-based, multiplex, flow cytometry, ABCG2 counter-screen. ATP-dependent translocase ABCB1 (Homo sapiens), P08183. CCRF-Adr cells, JC-1 efflux. inhibition, % at 6.6 µM. actives 0.067% (n = 190,000). AID 1326, 2008; in the data active means inhibition above about 40%;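 further: higher value means more JC-1 retained so stronger ABCB1 efflux block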
# PKD1 kinase inh – inhibitors of human PKD1 kinase, biochemical, fluorescence polarization. Serine/threonine-protein kinase D1 (Homo sapiens), Q15139. PKD1 kinase fluorescence polarization assay. inhibition, % (concentration not given with the values). actives 0.056% (n = 200,000)
# GSH fluor – compound fluorescence on glutathione beads, profiling panel, artefact control, biophysical, 488/530 nm, flow cytometry; AID 1776, 2009; GSH beads flow cytometry, compound fluorescence 488/530 nm; stronger effect = higher value; actives 0.25% (n = 190,000); fluorescence (KMESF) at 10 µM; in the data active means fluorescence above about 89;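 further: glutathione beads carrying GST-tagged Bcl family fusion proteins plus one bare bead set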
# Numbers stand for hits; 0 = inactive; - = not tested or not shown. Unless noted, no stated cut-off is given here; in the data, active means inhibition above about 50%; inactive means the rest.
SMILES,Avidin bead fluor,ABCG2 block,Lmaj promast,ABCB1 inh,PKD1 kinase inh,GSH fluor
Cc1cccc(-c2cc3nc4c(c(N5CCC6(CC5)OCCO6)n3n2)CCCC4)c1,-,-,64.8,-,0,-
CC1CCN(C2CC(=O)N(c3ccccc3)C2=O)CC1 (centres undefined),0,0,0,0,0,0
CCOC(=O)c1cnc2c(C)cccc2c1Nc1ccc(N2CCOCC2)cc1,0,0,0,0,0,0
CN(c1cccc(NC(=O)c2ccc(C(C)(C)C)cc2)c1)S(C)(=O)=O,0,0,0,0,0,0
CC(=O)c1cccc(NC(=O)C2CCN(C(=O)c3ccc([N+](=O)[O-])cc3)CC2)c1,0,0,0,0,0,0
CC(C)N(CCNS(=O)(=O)c1ccc(Cl)cc1)C(C)C,0,0,57,0,0,0
Cc1nccn1CC(=O)N/N=C/c1cccc(O)c1,0,0,61,0,0,0
C=CCOc1ccccc1/C=c1\sc2nc(=O)c(C)nn2c1=O,0,0,100,0,0,0
CCCc1cc(-c2nc(-c3ccc(Br)cc3)cs2)ccn1,0,0,60.0,0,0,0
COc1cccc2c(=O)cn[nH]c12,0,0,0,0,0,0
O=C(NC1CCCC1)C(c1ccsc1)N(Cc1ccccc1)C(=O)Cc1cccs1 (centres undefined),0,0,0,0,0,0
Cc1cc(C(=O)N/N=C/c2cc(N=Nc3ccccc3)ccc2O)n[nH]1,0,0,99.5,0,0,0
Brc1cccc(CSc2nnc(-c3ccncc3)o2)c1,0,0,0,0,0,0
COc1ccccc1N(C)S(=O)(=O)c1ccc(C(=O)OCC(=O)c2c[nH]c3ccccc23)cc1,0,0,100.1,0,0,0
CCOC(=O)c1c(C)n(C)c2ccc(OCC(O)CN(CC)CC)cc12 (centres undefined),0,0,98.7,0,0,0
CC(C)CCSc1nc2[nH]ncc2c(=O)[nH]1,0,0,0,0,0,0
O=C(C1=NNCC1c1ccccc1)C1OC1c1ccccc1 (centres undefined),0,-,-,-,-,-
CC(C)N(Cc1nc(-c2ccc3c(c2)OCO3)no1)Cc1nccn1C,0,0,0,0,0,0
N#CC1=C(S)N(c2ccccc2)C2(CCCCC2)NC1=O,0,0,0,0,0,0
C/C(=N\Nc1ccc(C(F)(F)F)cn1)c1ccc(S(=O)(=O)NCc2ccco2)cc1,0,0,75.0,0,0,0
O=C(COC(=O)c1ccc[n+]([O-])c1)Nc1c(Br)cc([N+](=O)[O-])cc1Br,0,0,61.1,0,0,0
CCN(CC)c1ccc(/C=C(\C#N)C(N)=O)cc1,0,0,0,0,0,0
Cc1ccn2cc(-c3ccc(NC(=O)c4ccco4)cc3)nc2c1,0,0,67.7,0,0,0
COCCn1c(-c2ccc(OC)cc2)nc2oc3cc(OC)ccc3c(=O)c2c1=O,0,0,55.0,0,0,0
COC(=O)[C@@]1(Cc2ccc(F)cc2)[C@H]2c3cc(C(=O)N(C)C)n(Cc4ccc(OC(F)(F)F)cc4)c3C[C@H]2CN1C(=O)c1ccccc1,0,0,83,0,0,0
SMILES,Avidin bead fluor,ABCG2 block,Lmaj promast,ABCB1 inh,PKD1 kinase inh,GSH fluor
COc1cccc(C2NC(=O)c3ccccc3O2)c1OCc1ccccc1F (centres undefined),0,0,83.5,0,0,0
CC(=O)NNS(=O)(=O)c1ccc(-c2cc(C(F)(F)F)n(C)n2)s1,0,-,-,-,-,-
CCOc1ccc(C(=O)c2cnc3ccccc3c2N2CCN(CC)CC2)cc1,0,0,0,0,0,0
Cc1nc2cc(NC(=O)N3CC4(C)CC3CC(C)(C)C4)ccc2n1C (centres undefined),48,0,0,0,0,0
O=C(Nc1ccc(Br)cc1)c1ccc(N2C(=O)C3CC=C(Cl)CC3C2=O)cc1 (centres undefined),0,0,0,0,0,0
O=C(Nc1ccc(F)cc1)c1nn(-c2ccccc2)c(=O)cc1Cl,0,0,98,0,0,0
Cn1c(Cl)c(/C=N/OC(=O)c2ccccc2Cl)c2ccccc21,0,0,0,0,0,0
COc1ccc2[nH]c(=O)c(CN(C(=O)NC3CCCCC3)C3CCCCC3)cc2c1,0,0,100,0,0,0
O=C(CN1C(=O)CCC1=O)Nc1cccc(NC(=O)CN2C(=O)CCC2=O)c1,0,0,0,0,0,0
Cc1ccsc1C1CC(=O)OC2=C1C(=O)CC(C)(C)C2 (centres undefined),0,0,0,0,0,0
